Laboratory results published in ChEMBL document CHEMBL1641497, “A potent and selective indole N-type calcium channel (Ca(v)2.2) blocker for the treatment of pain” (Bioorg Med Chem Lett, 2011).
Active and inactive are the calls of the source. No cut-off for these calls is given here.

Experiments:
[1] = Plasma clearance in dog at 1 mg/kg, iv and 3 mg/kg, po; assay type: ADME, organism-based, Canis lupus familiaris
Procedure, shortened: (§1)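 Dog PK with 1.0 mg/kg IV and 3.0 mg/kg PO doses, based on plasma analysis. Parameters: dose-normalized AUC (μM h kg/mg), plasma clearance (mL/min/kg), T1/2 (h) and oral bioavailability (%).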

[2] = Oral bioavailability in rat at 3 mg/kg; assay type: ADME, organism-based; conditions: in vivo
Procedure, shortened: (§2)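 Rat PK with 1.0 mg/kg IV and 3.0 mg/kg PO doses, based on plasma analysis. Parameters: Cmax, dose-normalized AUC (μM h kg/mg), plasma clearance (mL/min/kg), Vdss (L/kg), T1/2 (h) and oral bioavailability (%).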

[3] = target: Cav1.2 (voltage-dependent L-type calcium channel subunit alpha-1C) (Homo sapiens, UniProt Q13936); assay: Blockade of Cav1.2 channel at 10 uM by fluorescent calcium-influx assay
Sequence of Cav1.2 (voltage-dependent L-type calcium channel subunit alpha-1C) (Q13936 whole entry): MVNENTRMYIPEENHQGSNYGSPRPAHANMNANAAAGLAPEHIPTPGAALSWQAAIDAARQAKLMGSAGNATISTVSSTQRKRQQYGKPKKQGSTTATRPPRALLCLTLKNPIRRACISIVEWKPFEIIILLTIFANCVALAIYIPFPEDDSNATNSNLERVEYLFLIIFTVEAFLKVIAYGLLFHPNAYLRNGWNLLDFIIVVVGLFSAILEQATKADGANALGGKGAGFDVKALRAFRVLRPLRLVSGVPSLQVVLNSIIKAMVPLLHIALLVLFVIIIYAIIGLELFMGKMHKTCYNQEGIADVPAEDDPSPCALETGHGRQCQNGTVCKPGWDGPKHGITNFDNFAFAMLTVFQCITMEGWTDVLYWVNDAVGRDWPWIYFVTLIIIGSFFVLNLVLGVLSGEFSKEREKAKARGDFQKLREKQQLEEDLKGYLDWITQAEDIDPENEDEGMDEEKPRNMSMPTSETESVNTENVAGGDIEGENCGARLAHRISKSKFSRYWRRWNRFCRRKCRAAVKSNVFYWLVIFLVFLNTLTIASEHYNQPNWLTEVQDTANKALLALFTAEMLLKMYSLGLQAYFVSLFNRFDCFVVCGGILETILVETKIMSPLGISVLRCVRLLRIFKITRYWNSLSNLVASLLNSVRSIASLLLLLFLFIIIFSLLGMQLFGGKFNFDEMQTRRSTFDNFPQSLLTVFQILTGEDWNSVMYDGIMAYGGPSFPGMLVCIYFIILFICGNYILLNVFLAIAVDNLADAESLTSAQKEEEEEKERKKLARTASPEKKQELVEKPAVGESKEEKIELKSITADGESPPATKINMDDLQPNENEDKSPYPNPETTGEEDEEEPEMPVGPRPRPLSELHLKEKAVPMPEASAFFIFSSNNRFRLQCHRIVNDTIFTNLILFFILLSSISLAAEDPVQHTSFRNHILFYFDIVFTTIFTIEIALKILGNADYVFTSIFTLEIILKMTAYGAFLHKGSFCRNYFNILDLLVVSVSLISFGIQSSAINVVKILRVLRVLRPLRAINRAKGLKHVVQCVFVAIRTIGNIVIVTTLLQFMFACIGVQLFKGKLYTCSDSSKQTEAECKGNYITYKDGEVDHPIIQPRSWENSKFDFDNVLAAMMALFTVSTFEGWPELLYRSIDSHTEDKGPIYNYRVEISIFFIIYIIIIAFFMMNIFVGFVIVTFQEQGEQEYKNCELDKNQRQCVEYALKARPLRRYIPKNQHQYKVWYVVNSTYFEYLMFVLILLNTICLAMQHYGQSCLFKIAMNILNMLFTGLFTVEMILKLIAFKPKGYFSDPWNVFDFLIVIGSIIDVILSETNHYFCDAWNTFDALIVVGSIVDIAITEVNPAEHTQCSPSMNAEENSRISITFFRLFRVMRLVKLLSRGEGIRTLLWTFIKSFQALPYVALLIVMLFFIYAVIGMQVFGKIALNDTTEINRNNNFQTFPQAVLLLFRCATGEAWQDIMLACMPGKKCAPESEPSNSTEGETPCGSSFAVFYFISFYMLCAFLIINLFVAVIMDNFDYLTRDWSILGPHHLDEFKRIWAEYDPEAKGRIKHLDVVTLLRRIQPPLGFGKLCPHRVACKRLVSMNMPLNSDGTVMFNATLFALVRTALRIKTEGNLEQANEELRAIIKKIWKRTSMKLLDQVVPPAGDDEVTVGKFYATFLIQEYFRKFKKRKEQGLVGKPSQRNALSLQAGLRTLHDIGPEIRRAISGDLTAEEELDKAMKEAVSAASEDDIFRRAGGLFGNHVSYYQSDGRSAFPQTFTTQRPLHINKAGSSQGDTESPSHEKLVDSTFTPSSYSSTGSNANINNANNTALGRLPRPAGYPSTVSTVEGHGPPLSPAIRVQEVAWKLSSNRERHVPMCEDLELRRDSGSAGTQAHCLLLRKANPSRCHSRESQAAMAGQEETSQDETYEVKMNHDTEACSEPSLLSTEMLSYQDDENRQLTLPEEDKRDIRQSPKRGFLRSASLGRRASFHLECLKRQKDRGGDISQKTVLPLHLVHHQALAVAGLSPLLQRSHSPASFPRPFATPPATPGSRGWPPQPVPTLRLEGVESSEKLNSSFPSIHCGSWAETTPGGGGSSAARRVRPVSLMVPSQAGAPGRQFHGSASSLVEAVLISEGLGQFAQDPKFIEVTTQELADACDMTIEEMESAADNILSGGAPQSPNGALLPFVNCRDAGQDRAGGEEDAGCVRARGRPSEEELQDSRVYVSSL
Procedure, shortened: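 Cav1.2 (L-type) channel block measured with a fluorescent calcium-influx FLIPR assay. Results are reported as % inhibition at 10 μM test concentration.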

[4] = target: T1, Nuclear receptor subfamily 1 group I member 2 (Homo sapiens, UniProt O75469); assay: Activity at PXR by induction assay
T1 sequence (O75469 whole entry): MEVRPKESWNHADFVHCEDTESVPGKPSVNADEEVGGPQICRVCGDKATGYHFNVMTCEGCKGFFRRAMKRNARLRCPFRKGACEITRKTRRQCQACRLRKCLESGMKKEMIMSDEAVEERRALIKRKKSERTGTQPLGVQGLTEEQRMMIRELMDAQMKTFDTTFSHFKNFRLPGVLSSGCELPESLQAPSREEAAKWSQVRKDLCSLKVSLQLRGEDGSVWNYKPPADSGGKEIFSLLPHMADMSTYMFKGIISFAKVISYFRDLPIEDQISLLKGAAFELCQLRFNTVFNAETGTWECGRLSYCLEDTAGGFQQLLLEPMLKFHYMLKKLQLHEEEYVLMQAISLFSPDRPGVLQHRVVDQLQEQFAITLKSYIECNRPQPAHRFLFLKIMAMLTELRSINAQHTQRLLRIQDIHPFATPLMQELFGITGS

[5] = Metabolic stability in human liver microsomes assessed as compound remaining after 60 mins; assay type: ADME, Microsome; conditions: read-out: Stability
Procedure, shortened: (§3)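 Compounds incubated with human or rat liver microsomes for 60 min. Read-out is the percent of parent compound remaining.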

[6] = Metabolic stability in rat liver microsomes assessed as compound remaining after 60 mins; assay type: ADME, Microsome; conditions: read-out: Stability; procedure, shortened: as §3
Rattus norvegicus [7] = assay: Dose normalized AUC in rat at 1 mg/kg, iv and 3 mg/kg, po; assay type: ADME, organism-based; conditions: in vivo; procedure, shortened: as §2
[8] = Plasma clearance in rat at 1 mg/kg, iv and 3 mg/kg, po; assay type: ADME, organism-based; procedure, shortened: as §2
[9] = Half life in rat at 1 mg/kg, iv and 3 mg/kg, po; assay type: ADME, organism-based; conditions: in vivo; procedure, shortened: as §2
Canis familiaris [10] = assay: Dose normalized AUC in dog at 1 mg/kg, iv and 3 mg/kg, po; assay type: ADME, organism-based, Canis lupus familiaris; conditions: in vivo; procedure, shortened: as §1
[11] = Half life in dog at 1 mg/kg, iv and 3 mg/kg, po; assay type: ADME, organism-based, Canis lupus familiaris; conditions: in vivo; procedure, shortened: as §1
[12] = Oral bioavailability in dog at 3 mg/kg; assay type: ADME, organism-based, Canis lupus familiaris; conditions: in vivo
Cytochrome P450 3A4 = Cytochrome P450 3A4 (Homo sapiens, UniProt P08684); assay: Inhibition of CYP3A4; assay type: ADME
Sequence of Cytochrome P450 3A4 (P08684 whole entry): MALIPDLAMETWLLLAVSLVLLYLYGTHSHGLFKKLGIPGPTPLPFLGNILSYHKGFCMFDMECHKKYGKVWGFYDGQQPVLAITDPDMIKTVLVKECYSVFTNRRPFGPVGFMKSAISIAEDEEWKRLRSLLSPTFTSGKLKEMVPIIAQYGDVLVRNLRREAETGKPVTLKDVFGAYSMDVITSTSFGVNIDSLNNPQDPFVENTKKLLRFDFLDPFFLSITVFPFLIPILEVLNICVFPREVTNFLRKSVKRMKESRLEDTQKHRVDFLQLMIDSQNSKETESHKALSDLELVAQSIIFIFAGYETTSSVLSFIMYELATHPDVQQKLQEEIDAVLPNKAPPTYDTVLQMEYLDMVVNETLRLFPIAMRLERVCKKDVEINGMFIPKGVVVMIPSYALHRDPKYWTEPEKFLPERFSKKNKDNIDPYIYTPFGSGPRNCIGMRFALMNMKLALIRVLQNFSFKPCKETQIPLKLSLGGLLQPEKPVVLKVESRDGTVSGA

Cytochrome P450 2D6 = Cytochrome P450 2D6 (Homo sapiens, UniProt P10635); assay: Inhibition of CYP2D6; assay type: ADME
Sequence of Cytochrome P450 2D6 (P10635 whole entry): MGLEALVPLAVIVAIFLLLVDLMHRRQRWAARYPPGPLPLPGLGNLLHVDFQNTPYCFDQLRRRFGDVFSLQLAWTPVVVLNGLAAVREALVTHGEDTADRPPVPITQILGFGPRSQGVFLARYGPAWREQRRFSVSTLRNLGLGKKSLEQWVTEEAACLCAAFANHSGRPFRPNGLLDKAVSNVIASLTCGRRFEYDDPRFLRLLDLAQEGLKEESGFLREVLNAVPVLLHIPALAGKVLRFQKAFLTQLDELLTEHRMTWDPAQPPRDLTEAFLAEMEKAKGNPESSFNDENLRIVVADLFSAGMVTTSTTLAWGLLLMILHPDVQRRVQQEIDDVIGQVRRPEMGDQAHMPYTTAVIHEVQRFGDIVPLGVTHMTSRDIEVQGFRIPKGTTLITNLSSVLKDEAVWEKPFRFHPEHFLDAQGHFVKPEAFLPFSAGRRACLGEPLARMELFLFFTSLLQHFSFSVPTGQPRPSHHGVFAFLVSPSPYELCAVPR

Cytochrome P450 2C9 = Cytochrome P450 2C9 (Homo sapiens, UniProt P11712); assay: Inhibition of CYP2C9; assay type: ADME
Sequence of Cytochrome P450 2C9 (P11712 whole entry): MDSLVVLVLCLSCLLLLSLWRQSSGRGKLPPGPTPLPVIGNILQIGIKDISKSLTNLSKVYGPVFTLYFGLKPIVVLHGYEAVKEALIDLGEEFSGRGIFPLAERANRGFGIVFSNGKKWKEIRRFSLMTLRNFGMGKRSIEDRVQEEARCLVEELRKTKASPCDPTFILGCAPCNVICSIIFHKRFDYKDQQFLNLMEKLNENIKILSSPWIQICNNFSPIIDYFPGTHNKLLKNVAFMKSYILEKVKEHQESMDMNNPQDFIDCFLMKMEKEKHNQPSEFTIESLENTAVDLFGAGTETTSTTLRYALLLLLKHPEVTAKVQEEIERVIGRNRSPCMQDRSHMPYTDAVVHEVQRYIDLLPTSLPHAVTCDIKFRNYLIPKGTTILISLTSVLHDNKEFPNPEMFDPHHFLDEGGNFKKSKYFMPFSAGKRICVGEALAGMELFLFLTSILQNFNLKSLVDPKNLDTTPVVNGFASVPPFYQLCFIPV

Rattus norvegicus [13] = assay: Antinociceptive activity in rat assessed as reversal of complete Freund's adjuvant-induced pain at 3 mg/kg, po after 1 hr; assay type: functional
Procedure, shortened: (§4)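 Rat CFA-induced inflammatory pain model, oral dosing. Mechanical allodynia assessed by paw pressure and expressed as % reversal. Plasma and brain drug levels measured at 3 h post-dose.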

Rattus norvegicus [14] = assay: Antinociceptive activity in rat assessed as reversal of complete Freund's adjuvant-induced pain at 3 mg/kg, po after 3 hrs; assay type: functional; procedure, shortened: as §4
Rattus norvegicus [15] = assay: Antinociceptive activity in rat assessed as reversal of complete Freund's adjuvant-induced pain at 3 mg/kg, po after 8 hrs; assay type: functional; procedure, shortened: as §4
Rattus norvegicus [16] = assay: Antinociceptive activity in rat assessed as reversal of complete Freund's adjuvant-induced pain at 10 mg/kg, po after 1 hr; assay type: functional; procedure, shortened: as §4
Rattus norvegicus [17] = assay: Antinociceptive activity in rat assessed as reversal of complete Freund's adjuvant-induced pain at 10 mg/kg, po after 3 hrs; assay type: functional; procedure, shortened: as §4
Rattus norvegicus [18] = assay: Antinociceptive activity in rat assessed as reversal of complete Freund's adjuvant-induced pain at 10 mg/kg, po after 8 hrs; assay type: functional; procedure, shortened: as §4
Rattus norvegicus [19] = assay: Antinociceptive activity in rat assessed as reversal of complete Freund's adjuvant-induced pain at 30 mg/kg, po after 1 hr; assay type: functional; procedure, shortened: as §4
Rattus norvegicus [20] = assay: Antinociceptive activity in rat assessed as reversal of complete Freund's adjuvant-induced pain at 30 mg/kg, po after 3 hrs; assay type: functional; procedure, shortened: as §4
Rattus norvegicus [21] = assay: Antinociceptive activity in rat assessed as reversal of complete Freund's adjuvant-induced pain at 30 mg/kg, po after 8 hrs; assay type: functional; procedure, shortened: as §4
Rattus norvegicus [22] = assay: Antiallodynic activity in rat spinal nerve ligation model of neuropathic pain assessed as reversal of mechanical allodynia at 10 mg/kg, po after 1 hr; assay type: functional
Procedure, shortened: (§5)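 Rat spinal nerve ligation neuropathic pain model, oral dosing. Read-out is % reversal of mechanical allodynia. Plasma and brain drug levels measured at 1 h. An efficacious (EC50) plasma exposure was derived.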

Rattus norvegicus [23] = assay: Antiallodynic activity in rat spinal nerve ligation model of neuropathic pain assessed as reversal of mechanical allodynia at 10 mg/kg, po after 3 hrs; assay type: functional; procedure, shortened: as §5
Rattus norvegicus [24] = assay: Antiallodynic activity in rat spinal nerve ligation model of neuropathic pain assessed as reversal of mechanical allodynia at 10 mg/kg, po after 8 hrs; assay type: functional; procedure, shortened: as §5
Rattus norvegicus [25] = assay: Antiallodynic activity in rat spinal nerve ligation model of neuropathic pain assessed as reversal of mechanical allodynia at 30 mg/kg, po after 1 hr; assay type: functional; procedure, shortened: as §5
Rattus norvegicus [26] = assay: Antiallodynic activity in rat spinal nerve ligation model of neuropathic pain assessed as reversal of mechanical allodynia at 30 mg/kg, po after 3 hrs; assay type: functional; procedure, shortened: as §5
Rattus norvegicus [27] = assay: Antiallodynic activity in rat spinal nerve ligation model of neuropathic pain assessed as reversal of mechanical allodynia at 30 mg/kg, po after 8 hrs; assay type: functional; procedure, shortened: as §5
[28] = Volume of distribution at steady state in rat at 1 mg/kg, iv and 3 mg/kg, po; assay type: ADME, organism-based; conditions: in vivo, read-out: Vdss; procedure, shortened: as §2
[29] = Cmax in rat at 1 mg/kg, iv and 3 mg/kg, po; assay type: ADME, organism-based; conditions: in vivo; procedure, shortened: as §2
[30] = Plasma concentration in rat at 30 mg/kg, po after 3 hrs; assay type: ADME, organism-based; set-up: dose 30 mg/kg, route oral; conditions: read-out: Activity; procedure, shortened: as §4
[31] = Drug level in rat brain at 30 mg/kg, po after 3 hrs; assay type: ADME, organism-based; set-up: dose 30 mg/kg, route oral; conditions: read-out: Activity; procedure, shortened: as §4
[32] = Plasma concentration in rat spinal nerve ligation model at 30 mg/kg, po after 1 hrs; assay type: ADME, organism-based; set-up: dose 30 mg/kg, route oral; conditions: read-out: Activity; procedure, shortened: as §5
[33] = Drug level in spinal nerve ligation model rat brain at 30 mg/kg, po after 1 hrs; assay type: ADME, organism-based; set-up: dose 30 mg/kg, route oral; conditions: read-out: Activity; procedure, shortened: as §5
Rattus norvegicus [34] = species on record: Rattus norvegicus; assay: Neurotoxicity in rat assessed as impairment of motor coordination at 8 uM plasma concentration by rotarod test; assay type: toxicity, organism-based; conditions: in vivo
Procedure, shortened: (§6)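 Rat Rotarod motor coordination test after IV doses of 3 and 10 mg/kg. Plasma and brain drug concentrations determined alongside coordination impairment.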

Rattus norvegicus [35] = species on record: Rattus norvegicus; assay: Neurotoxicity in rat assessed as impairment of motor coordination at 6 uM brain concentration by rotarod test; assay type: toxicity, organism-based; conditions: in vivo; procedure, shortened: as §6
Plasma = assay: Plasma concentration in rat at 3 mg/kg, iv; assay type: ADME, organism-based; set-up: dose 3 mg/kg, route intravenous; conditions: in vivo, read-out: Drug uptake; procedure, shortened: as §6
Brain = assay: Drug level in rat brain at 3 mg/kg, iv; assay type: ADME, organism-based; set-up: dose 3 mg/kg, route intravenous; conditions: in vivo, read-out: Drug uptake; procedure, shortened: as §6
Rattus norvegicus [36] = species on record: Rattus norvegicus; assay: Neurotoxicity in rat assessed as impairment of motor coordination at 1.9 uM plasma concentration by rotarod test; assay type: toxicity, organism-based; conditions: in vivo; procedure, shortened: as §6
Rattus norvegicus [37] = species on record: Rattus norvegicus; assay: Neurotoxicity in rat assessed as impairment of motor coordination at 1.4 uM brain concentration by rotarod test; assay type: toxicity, organism-based; conditions: in vivo; procedure, shortened: as §6
Rattus norvegicus [38] = species on record: Rattus norvegicus; assay: Antiallodynic activity in rat spinal nerve ligation model of neuropathic pain assessed as reversal of mechanical allodynia at 0.44 uM plasma concentration; assay type: functional, organism-based; procedure, shortened: as §5
Canis familiaris [39] = species on record: Canis familiaris; assay: Cardiotoxicity in dog assessed as reduction in mean arterial pressure at >2 uM plasma concentration; assay type: toxicity, organism-based, Canis lupus familiaris
Procedure, shortened: (§7)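 Barbiturate-anesthetized, ventilated dogs given rising IV doses of 1, 3 and 10 mg/kg. Mean arterial pressure and heart rate recorded against plasma drug concentration.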

Canis familiaris [40] = species on record: Canis familiaris; assay: Cardiotoxicity in dog assessed as reduction in heart rate at maximal plasma exposure; assay type: toxicity, organism-based, Canis lupus familiaris; set-up: scale not given: the % may be the effect or the level left; procedure, shortened: as §7

clearance [1]: 5.6 mL/min/kg
bioavailability [2]: 68%
EC50 [4]: > 30 µM
remaining at 1 h [5]: 20%
remaining at 1 h [6]: 20%
AUC (Rattus norvegicus [7]): 0.34 µM·kg·h/mg
clearance [8]: 64 mL/min/kg
half-life [9]: 1.4 h
AUC (Canis familiaris [10]): 1.02 µM·kg·h/mg
half-life [11]: 4.6 h
bioavailability [12]: 18%
IC50 (Cytochrome P450 3A4): > 10 µM
IC50 (Cytochrome P450 2D6): > 10 µM
IC50 (Cytochrome P450 2C9): > 10 µM
Vd [28]: 5.1 L/kg
Cmax [29]: 290 nM
concentration at 3 h [30]: 750 nM
concentration at 3 h [31]: 170 nM
concentration at 1 h [32]: 410 nM
concentration at 1 h [33]: 260 nM
concentration (Plasma): 1900 nM
concentration (Brain): 1400 nM
Structure (SMILES): CC(C)(C)NC(=O)Cn1c(-c2ccc(OC(F)(F)F)cc2)cc2cc(C(C)(C)C(=O)NC(C)(C)C)ccc21
inhibition at 10 µM [3]: 85%
Activity (Rattus norvegicus [13]): 36%
Activity (Rattus norvegicus [14]): 37%
Activity (Rattus norvegicus [15]): 17%
Activity (Rattus norvegicus [16]): 57%
Activity (Rattus norvegicus [17]): 52%
Activity (Rattus norvegicus [18]): 22%
Activity (Rattus norvegicus [19]): 66%
Activity (Rattus norvegicus [20]): 68%
Activity (Rattus norvegicus [21]): 32%
Activity (Rattus norvegicus [22]): 45%
Activity (Rattus norvegicus [23]): 47%
Activity (Rattus norvegicus [24]): 14%
Activity (Rattus norvegicus [25]): 68%
Activity (Rattus norvegicus [26]): 50%
Activity (Rattus norvegicus [27]): 27%
Activity (Rattus norvegicus [34]): Toxic
Activity (Rattus norvegicus [35]): Toxic
Activity (Rattus norvegicus [36]): Non-toxic
Activity (Rattus norvegicus [37]): Non-toxic
Activity (Rattus norvegicus [38]): Active
Activity (Canis familiaris [39]): Toxic
Activity (Canis familiaris [40]): 32%
